Reference: paper PMC13570607 (European journal of medicinal chemistry, 2025)

Columns and labels:
TG2 = biological target: T1, TG2 (Homo sapiens, UniProt P21980); test: TG2 transamidase activity in protein lysates of treated SKOV3 cells; type: cell-based
T1 sequence (P21980 1-687): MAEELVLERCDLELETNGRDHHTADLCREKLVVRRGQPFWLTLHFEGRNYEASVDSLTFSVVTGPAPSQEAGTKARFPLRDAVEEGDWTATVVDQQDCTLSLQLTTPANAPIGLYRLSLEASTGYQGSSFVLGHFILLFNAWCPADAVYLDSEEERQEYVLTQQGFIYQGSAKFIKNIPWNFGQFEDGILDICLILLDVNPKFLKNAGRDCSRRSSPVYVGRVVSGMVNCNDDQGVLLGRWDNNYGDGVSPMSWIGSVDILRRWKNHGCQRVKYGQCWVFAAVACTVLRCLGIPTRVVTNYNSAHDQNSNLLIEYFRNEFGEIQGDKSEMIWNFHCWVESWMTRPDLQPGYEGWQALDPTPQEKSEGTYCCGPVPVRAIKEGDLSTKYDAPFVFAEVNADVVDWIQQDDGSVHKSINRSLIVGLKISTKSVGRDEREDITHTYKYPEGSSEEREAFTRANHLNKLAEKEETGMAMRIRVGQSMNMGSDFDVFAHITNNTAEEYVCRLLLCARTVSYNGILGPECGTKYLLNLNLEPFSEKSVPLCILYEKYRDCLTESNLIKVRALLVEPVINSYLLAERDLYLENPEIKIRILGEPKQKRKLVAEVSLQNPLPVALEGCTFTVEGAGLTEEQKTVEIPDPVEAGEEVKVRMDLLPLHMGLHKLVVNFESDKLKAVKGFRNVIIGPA
Outline: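 SKOV3 cells were treated with 10 μM test compound for 24 h, and lysates were assayed in a colorimetric transamidase kit. Controls were a reference TG2 inhibitor at 20 μM, VHL ligand at 10 μM, 50 mM EDTA, and lysates of TG2-knockdown or control-shRNA cells. Lysates were incubated with assay mixture for 30 min at 37 °C, then washed, including a 0.1 M NaOH wash. Detection used streptavidin-HRP (1:2000, 15 min, 37 °C), then HRP substrate for 5 min, stopped, and read at 450 nm.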

[1] = Hepatic microsomal stability; type: in vitro ADME; conditions: mouse liver microsomes 1 mg/mL; 1 μM compound; NADPH
Outline: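 Incubation buffer was 100 mM potassium phosphate, pH 7.4. The reaction was started with NADPH (1 mM final). Aliquots taken at 0, 5, 10, 20, 40 and 60 min were quenched in acetonitrile (5x v:v), filtered and analysed by LC-MS/MS. Data were log-transformed to give half-life and intrinsic clearance.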

Kinetic solubility = type: physicochemical; conditions: PBS pH 7.4; room temp 24 h
Outline: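 A 10 mM DMSO stock was diluted 1 μL into 99 μL PBS pH 7.4. It was held at room temperature for 24 h, filtered, and quantified by LC/MS/MS.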

Equilibrium solubility = type: physicochemical; conditions: PBS pH 7.4; 24 h
Outline: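 About 1-2 mg of dry compound was added to 1 mL PBS pH 7.4 in a test tube. The mixture was inverted for 24 h, then filtered, and the filtrate was quantified by LC/MS/MS.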

[2] = Parallel Artificial Membrane Permeability Assay; type: in vitro ADME; conditions: 5 μM; 37 °C; 5 h
Outline: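 Passive permeability was measured on a pre-coated PAMPA plate. The donor (bottom) side held 0.02% BSA in PBS with compound added from DMSO solution. The receiver (top) side held 0.4% BSA in PBS. After 5 h at 37 °C, receiver samples were quantified by LC/MS/MS.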

TG2 enzymatic (transamidase) activity (TG2; 10 μM, 24 hours)	Microsomal Stability Clint [1] [µL/min/mg]	Microsomal Stability T1/2 [1] [min]	Kinetic Solubility (Kinetic solubility) [µM]	Equilibrium Solubility (Equilibrium solubility) [µM]	TG2 enzymatic (transamidase) activity (TG2; 20 μM)	PAMPA Permeability [2]	Compound
no effect on transamidating activity							Cc1ncsc1-c1ccc(CNC(=O)[C@@H]2C[C@@H](O)CN2C(=O)[C@@H](N)C(C)(C)C)cc1 [VHL ligand 1]
	46	15.2	54.96	0.76	no effect on transamidating activity	2.60 10^−6 cm*s^−1	Cc1cc(N(C)C)nc(Nc2ccc(NC(=O)Cc3ccccc3)cc2)n1 [MT4]
